Tested on: UPEC UTI89 capsule, orcinol assay OD572
Assay: bacterial K capsule biogenesis inhibition, UTI89 – orcinol colorimetric, OD572, set 2, orthogonal assay for bacterial capsule biogenesis inhibitors, confirmation (AID 624060)
Details: at 100 µM; stronger effect = lower value
Summary of the method: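 Test system – UPEC UTI89 plus ΔkpsM mutant · Doses – one dose, 100 µM · Schedule – hydrolysis 1 h, 80 °C · Signal – orcinol color, OD 572 nm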

SMILES: CCOc1ccc(-c2cc(NC(=O)c3c(F)cccc3F)c(C(=O)O)s2)cc1
- capsule formation: 21%

From PubChem BioAssay AID624060 (Southern Research Specialized Biocontainment Screening …, 2012)
